Broadly, the apparent Kd is the concentration giving half-maximal binding under the conditions of the assay.

This data set has as its system MS2 coat protein. The data set can be described thus: apparent Kd, MS2 coat protein; higher = weaker binding; RNA-MaP array; FMN 200 µM where present. The procedure, abridged: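 SNAP-549-labelled MS2 coat protein, doubled from 0.7 or 1.5 nM to 3 µM, was titrated over designs transcribed by stalled E. coli RNA polymerase on Illumina sequencing-chip clusters. Titrations were run without and then with constant ligand in 100 mM Tris-HCl pH 7.5, 80 mM KCl, 4 mM MgCl2, BSA, DTT, yeast tRNA and Tween-20. The apparent Kd is the median of filtered per-cluster fits to green signal normalised to red-channel RNA signal and control-cluster median Fmax.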

The mark [1] stands for this setting: designed as: OFF switch for flavin mononucleotide, no ligand.
Where [2] appears, read: ligand present: flavin mononucleotide, designed as: OFF switch for flavin mononucleotide.
[3] abbreviates: designed as: ON switch for flavin mononucleotide, no ligand.
Where [4] appears, read: ligand present: flavin mononucleotide, designed as: ON switch for flavin mononucleotide.

As to “AGCGUGUAAGGAUAUACGUCGGACAGCAAAUGCUAUCCCUAGUAGAAGGUACAUGAGGAUCACCCAUGUGUCCA”, the “apparent Kd” value under setting [1] amounted to 22.9 nM and the “apparent Kd” value under setting [2] is 58.8 nM.

With “UUAACUCAUGUAGGAUAUGCAUGGCGAAGCUACGCAGAAGGACAUGAGGAUCACCCAUGUUCUAGCGUCUGGAUACAGAUGCAA”, the “apparent Kd” value stood at 56.1 nM under setting [1] and 227 nM under setting [2].

With “AUCAGCUCGUCAGGAUAUACGUCACUGCGUCAGCAGUGUAGUAAGAUCACAUGAGGAUCACCCAUGUAGAAGGGACGAGCUGAU”, the “apparent Kd” value came out at 5.55 nM under setting [1] and 12 nM under setting [2].

As for “GUAUAUAGUGUGAGGAUAUGCUGGUCCUUGGAUCAGCAGAAGGCACAUGAGGAUCACCCAUGUAGUUUAUUAUU”, the “apparent Kd” value was 25 nM under setting [1] and 80.3 nM under setting [2].

Consider “UGCUGUGGCAGAGGAUAUACUCUAAUAAUCCAUUGCAAAUAGCGAUGGACAUGAGGAUCACCCAUGUAGAAGGCUGUCACAGCA”, for which the “apparent Kd” value is, setting by setting: under setting [1], 63.7 nM; under setting [2], 137 nM.

As to “UGAUCGAAAGAUCAUAGAUUCUGCUAGGAUAUGCAGGAGUUGCGCUUUACAUGAGGAUCACCCAUGUAGAAGGAGUAGAGUCUA”, the “apparent Kd” value turned out to be 6.77 nM under setting [1] and 8.88 nM under setting [2].

As to “CAGCGCUGUCGAGAGGAUAUGCUGUGAUGGACAUGAGGAUCACCCAUGUUAGCGAUAGCAUUACUGUAGAAGGCUCUACAGCUGC”, the “apparent Kd” value under setting [3] turned out to be 13.4 nM and the “apparent Kd” value under setting [4] was found to be 12.8 nM.

“GCACGGUAAGUGAGGAUAUACCUCUGGAUACAGAGGUAGAAGGCACAUGAGGAUCACCCAUGUCCAAGCCGUGC”: the “apparent Kd” value was 23.7 nM under setting [1] and 103 nM under setting [2].

Take “GGGUACAUCGGAGGAUAUCAUGUAAAUACAUGAGGAUCACCCAUGUUGAUGGAGACAUCGGAGAUUGAGAAGGCCGAUGUACCG”: the “apparent Kd” value by setting is: under setting [3], 41.9 nM; under setting [4], 6.03 nM.

Turning to “CUCGCAGUAAUAGGAUAUCCACAUCCGUGGCCUGUGUGUGACUUAACAUGAGGAUCACCCAUGUUGGAGAAGGAUUACUCAAUA”, the “apparent Kd” value is, setting by setting: under setting [1], 728 nM; under setting [2], 178 nM.

For “AGCUCGCGAAGAGGAUAUACAGCGGCGACCUAUCAUGAUGAGCGGGUUACAUGAGGAUCACCCAUGUAGAAGGCUUCCCGACUC”, the “apparent Kd” value came out at 17.9 nM under setting [1] and 52.2 nM under setting [2].

Take “UGUUGUAUUACAGGAUAUCUAUGAUUUUUAUAUAGAGAAGGGUAUUCACAUGAGGAUCACCCAUGUAUAUACGAGGAAGUUGUG”: the “apparent Kd” value is 49 nM under setting [3] and 56 nM under setting [4].

Take “CGGGUGGUCCUCCGGGAUUGGACACAGGAUAUCCGCGAAAACAUGAGGAUCACCCAUGUAUAUGAGGAGAAGGGUGGACGAAGA”: the “apparent Kd” value was 56.2 nM under setting [3] and 15.6 nM under setting [4].

As for “UGUCGGAGCAGAGGAUAUUACAUGAGGAUCACCCAUGUAUGAACCAAUGGCUGGAAACAGCAAUGUAAGAAGGCUGCUCCGACA”, the “apparent Kd” value was determined as 9.69 nM under setting [1] and 64.5 nM under setting [2].

For “GGGUCAACAUGAGGAUCACCCAUGUAGGAUAUCGCUAUUGUAAUCAUGAAACAUGAUUACAAUAGCGAGAAGGACAUAUGUCCC”, the “apparent Kd” value by setting is: under setting [1], 9 nM; under setting [2], 11.8 nM.

With “CAAAAGGAAGGAUAUGCAUCGGGAGGUGCUCAGCAUCAAAUACAUGAGGAUCACCCAUGUAGAAGGUCUGAAAA”, the “apparent Kd” value came to 32.1 nM under setting [1] and 85.7 nM under setting [2].

“AAAUUUUGUCAAGGAUAUGUAUAAAAGAUAAGAAAACAUGAGGAUCACCCAUGUAUAUGGUGGGAACAGAAGGUGAAUAAGUAA”: the “apparent Kd” value was determined as 185 nM under setting [1] and 158 nM under setting [2].

With “AGAUAGGACAGAGGAUAUACGUGCUAGAGAUACUAGCAAAAUUUCCUCACAUGAGGAUCACCCAUGUAGAAGGCUGUCCUAUCG”, the “apparent Kd” value by setting is: under setting [1], 15.6 nM; under setting [2], 436 nM.

On to “CGAUAUAUGAAGGACGGAAACGUACAUGAGGAUCACCCAUGUAGAAGGCGAUCCGCAACGCGGAUCGAGGAUAUAUAGUAUACA”, for which the “apparent Kd” value is, setting by setting: under setting [1], 24.2 nM; under setting [2], 17.6 nM.

With “GCUAGAGCAGGAUAUCUAGAUCCACACAUGAGGAUCACCCAUGUACAGUCGAAAGACUGAAGAGAAGGGCUCUAGC”, the “apparent Kd” value runs as follows: under setting [1], 69.7 nM; under setting [2], 92.7 nM.

In the case of “UUACACUUGAGGGUCUCCCUUGACAUGAGGAUCACCCAUGUGCAGGAUAUACGUGUGAUGGUAUAGUAGAAGGGCACUCUAUGU”, the “apparent Kd” value under setting [1] was 23 nM and the “apparent Kd” value under setting [2] is 29.7 nM.

For the sequence “AUACAUGAGGAUCACCCAUGUAAUUAAUUAAUUAAUAAGAUCAAGGAUAUCAGCUCGAUUAGAGCUGAGAAGGUGAUCACAUGU”, the “apparent Kd” value was determined as 417 nM under setting [3] and 306 nM under setting [4].

In the case of “AAGUAGAUCCGAGGAUAUACAAGCCGGAAACGGUACAUGAGGAUCACCCAUGUAGAAGGCGGAUCUACAGGUACUAAAGUACCA”, the “apparent Kd” value is, setting by setting: under setting [1], 5.53 nM; under setting [2], 9.17 nM.

For the sequence “GUGGUCAGACAUGAGGAUCACCCAUGUGGAAUAAAUAACAGACAGGAUAUCUAAUAUAGGAUAUAGGAGAAGGGUCGAUUGGUG”, the “apparent Kd” value runs as follows: under setting [3], 89 nM; under setting [4], 85.3 nM.

“UGUGAGUUGAUGUUAGAUAGGAGAACAUGAGGAUCACCCAUGUAGGAUAUUCAAAGACGAAGAUAGAAGAAGGACAUAGGUUUC”: the “apparent Kd” value reads like this: under setting [1], 17.7 nM; under setting [2], 21.5 nM.

With “AGGGUAUGAACAUGAGGAUCACCCAUGUAAACGGAAACGAAUGAGGAUAUCGAUAGCAAAGCUAUCGAGAAGGCAUGGGACCCU”, the “apparent Kd” value amounted to 286 nM under setting [3] and 49.1 nM under setting [4].

Turning to “GUGGCUCCCACAGGAUAUCCACAUGAGGAUCACCCAUGUCUAAUUAACAAAGGAGAAGGGUGGGACAAUUCUGGUGACUGAGAA”, the “apparent Kd” value turned out to be 30.1 nM under setting [3] and 4.89 nM under setting [4].

Consider “AAAUGCCUGUCGAUGCUCGACAUGAGGAUCACCCAUGUAUGGCAGGAUAUGCAGAACUGACUCGUGCAGAAGGGCUAUACCUAA”, for which the “apparent Kd” value is, setting by setting: under setting [1], 8.06 nM; under setting [2], 24.7 nM.

Consider “AACCAGUUGGUAGGAUAUGGUACAGUACCCGUACCAGAAGGACCAACAUGAGGAUCACCCAUGUUGGAAAGUCAACAUUAAUGA”, for which the “apparent Kd” value under setting [1] amounted to 6.51 nM and the “apparent Kd” value under setting [2] was found to be 14 nM.

Take “GUAGCAUGCCAAGGAUAUUCAUAUAGUAGGCAAACAUGAGGAUCACCCAUGUAAUGAGAGCACUGGGAGAAGGUGGGAUGCUAC”: the “apparent Kd” value is, setting by setting: under setting [3], 28.6 nM; under setting [4], 21.4 nM.

Regarding “AUUUUGUGAGGAUAUCAGGUGUGCUAGCGUACUGGUACAUCUGAGAAGGCACAUGAGGAUCACCCAUGUUUAUU”, the “apparent Kd” value amounted to 26.6 nM under setting [1] and 60 nM under setting [2].

“AGGAGUAAAGGGAAUAACAUGAGGAUCACCCAUGUAUGGGAGAGAAGGCAUAUCGGAGGACGAUAUGAGGAUAUUUAAACUUUA”: the “apparent Kd” value is 106 nM under setting [3] and 20.5 nM under setting [4].

Consider “GUAUGAGCGAUAGGAUAUACUGAGAUUGAAUGGGUAGAAGGAUUUCUUGUGGGAAAGACAUGAGGAUCACCCAUGUCGCGGACC”, for which the “apparent Kd” value by setting is: under setting [3], 299 nM; under setting [4], 176 nM.

In the case of “UGGUACUAGGGAGGAUAUGGGAAGAUACAUGAGGAUCACCCAUGUUUACGAAUGCCGAGAGGCAACUAGAAGGCCCUAGUACCU”, the “apparent Kd” value runs as follows: under setting [3], 315 nM; under setting [4], 19.5 nM.

For the sequence “UAUAUAUAGUAAGGAUAUGUAUCUAUUUUAUAAACAGAAGGUACUGACAUGAGGAUCACCCAUGUUUUAGUGUGGGCAUGUAGA”, the “apparent Kd” value under setting [1] was found to be 92.2 nM and the “apparent Kd” value under setting [2] came out at 114 nM.

For the sequence “UUUUUACUUGUAGGAUAUGGAGACAUGAGGAUCACCCAUGUAUGAUAAGCUAAAUUAUGCUGUGGCCAGAAGGAUAUUAUUCUU”, the “apparent Kd” value amounted to 48.2 nM under setting [3] and 53.7 nM under setting [4].

The record behind these values is the EternaBench riboswitch data.
